Reference: PubChem BioAssay AID488782 (The Scripps Research Institute Molecular Screening Center, 2010)
The source made the active and inactive calls.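 Rule for the calls: active = concentration giving half-maximal inhibition of the luciferase signal, from the fitted curve, at 5 µM or lower; inactive = half-inhibition concentration above 5 µM.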

Molecular target: Nuclear receptor subfamily 5 group A member 2 (Homo sapiens) (UniProt O00482)
Test: LRH1 inhibitors, concentration-response, dose response, cell-based, HEK293T, Cyp19 aromatase-luciferase, luminescence, powder samples (AID 488782)
Settings: HEK293T LRH1 Cyp19-luciferase reporter, 20 h
Procedure, shortened: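 Assay system: HEK293T cells carrying LRH1 plus Cyp19-luciferase reporter; timing: bulk transfection 24 h before replating, compound exposure 20 h; measured by: luminescence from luciferase reporter; measure: IC50 from sigmoidal fit of DMSO-normalized inhibition; repeats: triplicate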

Nuclear receptor subfamily 5 group A member 2 (Homo sapiens), sequence (O00482 whole entry, looked up): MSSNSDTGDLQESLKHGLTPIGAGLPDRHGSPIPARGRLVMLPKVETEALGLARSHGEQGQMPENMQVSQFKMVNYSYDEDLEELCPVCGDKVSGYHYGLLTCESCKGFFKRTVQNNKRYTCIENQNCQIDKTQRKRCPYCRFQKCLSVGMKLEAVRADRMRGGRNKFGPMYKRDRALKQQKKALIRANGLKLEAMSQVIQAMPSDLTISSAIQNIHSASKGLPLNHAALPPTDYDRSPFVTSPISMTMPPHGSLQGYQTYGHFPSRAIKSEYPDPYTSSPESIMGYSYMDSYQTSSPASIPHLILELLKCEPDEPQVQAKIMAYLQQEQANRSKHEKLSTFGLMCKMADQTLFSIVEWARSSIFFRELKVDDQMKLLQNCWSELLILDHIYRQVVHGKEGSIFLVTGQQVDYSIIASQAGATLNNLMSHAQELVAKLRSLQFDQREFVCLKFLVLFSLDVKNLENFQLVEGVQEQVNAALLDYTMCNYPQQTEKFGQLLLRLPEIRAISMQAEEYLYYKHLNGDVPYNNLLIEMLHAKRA

IC50	fold change, lower = inhibition (at 10 µM (top of the series))	Compound
430 nM		O=c1cc(N2CCN(c3cccc(Cl)c3Cl)CC2)[nH]c(=O)n1C1CCCCC1
4200 nM		CCn1c(=O)cc(N2CCN(c3cccc(Cl)c3)CC2)[nH]c1=O
	inactive	O=c1cc(N2CCN(Cc3ccc(Cl)cc3)CC2)[nH]c(=O)n1C1CCCCC1
1100 nM		Cn1c(=O)cc(N2CCN(c3cccc(Cl)c3)CC2)[nH]c1=O
538 nM		O=c1cc(N2CCN(c3cccc(Cl)n3)CC2)[nH]c(=O)n1C1CCCCC1
320 nM		O=c1cc(N2CCN(c3cccc(C(F)(F)F)c3)CC2)[nH]c(=O)n1C1CCCCC1
4000 nM		O=c1cc(N2CCN(c3ccnc4cc(Cl)ccc34)CC2)[nH]c(=O)n1C1CCCCC1
921 nM		O=c1cc(N2CCN(C3CCCCC3)CC2)[nH]c(=O)n1C1CCCCC1
570 nM		C=CCn1c(=O)cc(N2CCN(c3cccc(C(F)(F)F)c3)CC2)[nH]c1=O
2600 nM		O=c1cc(N2CCN(c3ccccc3)CC2)[nH]c(=O)n1C1CCCCC1
1000 nM		CCn1c(=O)cc(N2CCN(c3cccc(C(F)(F)F)c3)CC2)[nH]c1=O
110 nM		CC(C)Cn1c(=O)cc(N2CCN(c3cccc(C(F)(F)F)c3)CC2)[nH]c1=O
4800 nM		O=c1cc(N2CCN(c3nc(-c4ccccc4)ns3)CC2)[nH]c(=O)n1C1CCCCC1
3700 nM		O=c1cc(N2CCN(c3cccc(Cl)c3)CC2)[nH]c(=O)n1C1CCCCC1
